Most compounds without a hit are left out; they make up all but 3.3% or so of the library.
PglD inh – inhibitors of Campylobacter jejuni PglD acetyltransferase | purified PglD enzyme, DTNB colorimetric CoA detection | inhibition, % at 12.5 µM | hit rate 0.098% among 360,000 | AID 602405; in the data active = inhibition above about 16%, passing the limit was not always enough
DENV2 CPE rescue – DENV2-induced cell death inhibition. DENV2-infected cells, cytopathic effect rescue, plate reader. CPE inhibition, % at 9.99 µM. hit rate 1.7% among 350,000; in the data active = CPE inhibition above about 20%, passing the limit was not always enough; tested in BHK-21 cells
E-sel inducer – induces E-selectin expression in human endothelial cells; HUVEC E-selectin immunofluorescence imaging; normalized: neutral wells 0, TNF-alpha wells 100; AID 686992; P16581; hit rate 0.37% among 260,000; activation, % at 7.58 µM;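 active = mean E-selectin-positive cell signal at least 10% of the positive control, reached in at least 60% of replicates, without over 20% cell loss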
Target sequence (P16581 whole entry, looked up): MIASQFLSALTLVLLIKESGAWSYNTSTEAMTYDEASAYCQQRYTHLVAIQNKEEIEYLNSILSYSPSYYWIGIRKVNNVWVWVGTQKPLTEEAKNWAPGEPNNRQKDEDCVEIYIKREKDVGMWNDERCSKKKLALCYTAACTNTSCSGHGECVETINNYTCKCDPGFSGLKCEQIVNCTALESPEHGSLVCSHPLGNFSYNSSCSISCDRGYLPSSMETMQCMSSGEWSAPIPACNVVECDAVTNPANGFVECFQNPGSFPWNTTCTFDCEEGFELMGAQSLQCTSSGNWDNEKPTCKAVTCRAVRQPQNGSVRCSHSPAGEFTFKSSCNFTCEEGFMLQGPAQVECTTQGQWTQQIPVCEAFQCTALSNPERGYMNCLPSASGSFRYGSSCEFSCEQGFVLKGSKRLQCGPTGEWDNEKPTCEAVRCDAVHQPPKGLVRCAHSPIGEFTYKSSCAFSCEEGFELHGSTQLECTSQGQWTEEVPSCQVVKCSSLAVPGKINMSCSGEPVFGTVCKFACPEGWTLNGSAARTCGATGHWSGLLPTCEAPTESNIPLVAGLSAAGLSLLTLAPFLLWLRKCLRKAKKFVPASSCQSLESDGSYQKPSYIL
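System: HUVEC / Compound: single concentration / Signal: immunofluorescence imaging / Read-out: percent E-selectin-positive cells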
FGF22 binding – FGF22 (human) thermal shift binding; Q9HCT0; recombinant FGF22 thermal shift, SYPRO orange fluorescence; percent of sucrose octasulfate shift, DMSO zero; activity (Tm shift, normalised), % at 9.99 µM; hit rate 1.5% among 340,000; AID 651658;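 active = mean Tm shift, scaled 0 neutral to 100 positive control, at about 1.3% or above, every replicate too, limit read from the data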
Xi reactivation – X-chromosome reactivation activator; XiGFP mouse fibroblasts, % GFP-positive cells imaging, 3 d; cells co-treated with 5-aza-dC sensitizer; scaled so ellipticine positive control = 100%; AID 743238; activation, % at 7.58 µM; hit rate 0.055% among 360,000;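 active = mean normalized replicate activation at least 10% and every replicate at or above 10%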
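Schedule: 3 d treatment, 15 min room-temperature fixation; system: 68-5-11 XiGFP fibroblast line; buffer or medium: DMEM plus 5-aza-dC sensitizer; control set: ellipticine 6 µM positive control; compound: one concentration, pinned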
C2C12 statin – suppression of simvastatin myotoxicity; rescue of ATP level, % at 7.49 µM; C2C12 myotubes + simvastatin, ATP luminescence, 48 h; scaled: DMSO 0, geranylgeraniol control 100; hit rate 0.78% among 330,000;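 active = mean ATP rescue above about 67%, or every replicate alone reaching that limit, limit read from the data, passing the limit was not always enough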;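 note: myotubes were challenged with 10 µM simvastatin during compound exposure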
Each line names hits and unclear results; the compound was inactive in the other large screens; ! = not confirmed by another sample.

C[C@@H]1CCCCO[C@@H](CN(C)Cc2ccc(Cl)c(Cl)c2)[C@H](C)CN([C@@H](C)CO)C(=O)c2cc(NC(=O)Nc3ccccc3)ccc2O1	DENV2 CPE rescue 32.5 (no result: E-sel inducer)
C[C@@H]1CN([C@@H](C)CO)C(=O)c2cccc(NC(=O)Nc3ccc(C(F)(F)F)cc3)c2O[C@H]1CN(C)S(C)(=O)=O	none
O=C(O)c1cc(=O)c2c(OCC(O)COc3cccc4oc(C(=O)O)cc(=O)c34)cccc2o1	DENV2 CPE rescue 25.7
CCOc1ccc(CCN2C(=S)N([C@@H](Cc3ccc(O)cc3)CN3CCC[C@@H]3CN3C(=S)NC[C@@H]3CC(C)C)C[C@@H]2CC(C)C)cc1	DENV2 CPE rescue 22
Cc1noc(C)c1S(=O)(=O)Nc1ccc2c(c1)C(=O)N([C@H](C)CO)C[C@@H](C)[C@@H](CN(C)Cc1ccc(C(=O)O)cc1)OCCCC[C@H](C)O2	FGF22 binding 1.3 (no result: C2C12 statin)
COc1ccc2c3c([nH]c2c1)[C@H](CO)N(C(=O)c1ccccc1)CC31CCN(C(=O)NC(C)C)CC1	none (no result: PglD inh, C2C12 statin)
COc1ccc(NC(=O)N(C)C[C@H]2Oc3ccc(NC(=O)NC(C)C)cc3C(=O)N([C@@H](C)CO)C[C@@H]2C)cc1	none
Cc1[nH]n(-c2ccccc2)c(=O)c1C(C[N+](=O)[O-])c1ccccc1Cl (stereo not given)	C2C12 statin 118 (no result: DENV2 CPE rescue, E-sel inducer, FGF22 binding, Xi reactivation)
Cc1noc(C)c1C(=O)N(C)C[C@@H]1OCc2ccccc2-c2c(n(C)c3ccccc23)C(=O)N([C@@H](C)CO)C[C@@H]1C	none
N#C[C@@H]1[C@@H](c2ccccc2C2=CCCC2)[C@H](CO)N1C(=O)C1CCC1	none (no result: PglD inh, C2C12 statin)
N#Cc1cccc(-c2ccc3c(c2)[C@H]2[C@H](CCN2C(=O)c2ccncc2)[C@H](CO)N3)c1	none
CCOc1cc(C(=O)Nc2ccc(C)cc2C)ccc1OCC(=O)N1CCCCC1	none (no result: PglD inh, DENV2 CPE rescue, FGF22 binding, C2C12 statin)
O=S(=O)(NC1CCN(Cc2ccc(OCCO)cc2)CC1)c1cc(Cl)ccc1Cl	none (no result: E-sel inducer, Xi reactivation, C2C12 statin)
CCC(=O)Oc1cccc(C(=O)Nc2cccc(NC(=O)c3ccco3)c2)c1	E-sel inducer 38
C[C@@H](O)C#Cc1ccc2c(c1)O[C@@H](CN(C)C(=O)c1ccccc1)[C@@H](C)CN([C@@H](C)CO)S2(=O)=O	none
C[C@H]1CN([C@@H](C)CO)C(=O)c2cc(NC(=O)CCCCCC(=O)Nc3ccccc3N)ccc2O[C@@H]1CN(C)C(=O)Nc1ccc2c(c1)OCO2	none (no result: PglD inh, C2C12 statin)
O=C(C[C@@H]1CC[C@H]2[C@@H](COC[C@@H](O)CN2Cc2ccc3c(c2)OCO3)O1)N1CCOCC1	DENV2 CPE rescue 30
C[C@H]1CN([C@@H](C)CO)C(=O)Cc2cc(NS(C)(=O)=O)ccc2O[C@@H]1CN(C)Cc1ccncc1	E-sel inducer 449
CC(C)Oc1ccc(S(=O)(=O)N2CCOCC2)cc1NC(=O)Cc1ccsc1	DENV2 CPE rescue 42
COc1ccc(C(C[N+](=O)[O-])c2c(C)[nH]n(-c3ccccc3)c2=O)cc1 (stereo not given)	none (no result: E-sel inducer)
COc1cnc(-c2cccc(C(F)(F)F)c2)nc1OC	E-sel inducer inconclusive, FGF22 binding 43 (no result: PglD inh, C2C12 statin)
O=C1N/C(=N/O)S/C1=C/c1cccc([N+](=O)[O-])c1	FGF22 binding 44 (no result: DENV2 CPE rescue, E-sel inducer)
CO[C@H]1CN(C)C(=O)c2cc(NC(=O)c3cnccn3)ccc2OC[C@@H](C)N(C)C[C@H]1C	none
O=C(C[C@@H]1CC[C@H](NC(=O)NC2CCCCC2)[C@@H](CO)O1)NCc1ccc(F)cc1	none
COc1ccc(NC(=O)c2ccc(Oc3ncccn3)cc2)cc1	FGF22 binding 44
Cc1noc(C)c1NC(=O)Nc1ccc2c(c1)CC(=O)N([C@@H](C)CO)C[C@@H](C)[C@H](CN(C)S(=O)(=O)c1ccc(Cl)cc1)O2	none
Cc1nnc(NC(=O)C2CCCN(S(=O)(=O)Cc3ccccc3)C2)s1 (stereo not given)	C2C12 statin 119.7 (no result: DENV2 CPE rescue, E-sel inducer, FGF22 binding, Xi reactivation)
CC(=O)N[C@H]1CC[C@H](CC(=O)NCc2ccc(Cl)cc2)O[C@H]1CO	PglD inh 17
CO[C@@H]1CN(C)C(=O)c2cc(NC(C)=O)ccc2OC[C@H](C)N(C(=O)c2cnccn2)C[C@@H]1C	none
CC1CN(C(=S)SCCN2C(=O)CCC2=O)CC(C)O1 (stereo not given)	FGF22 binding 43.5 (no result: PglD inh, C2C12 statin)
CCCC#Cc1cnc2c(c1)C(=O)N([C@H](C)CO)C[C@H](C)[C@H](CN(C)C(=O)c1cccc(F)c1)O2	none
C[C@@H]1CN([C@@H](C)CO)C(=O)c2cc(NC(=O)Cn3cnnn3)ccc2O[C@@H]1CN(C)C	none (no result: E-sel inducer)
CN1C[C@@H]2[C@H](c3ccccc31)[C@@H](CO)N2C(=O)C1CCCC1	none (no result: FGF22 binding)
CC(=O)n1cc([C@@H]2C=C(C(=O)NCc3ccccc3)O[C@H](OCc3ccc(CO)cc3)C2)c2ccccc21	DENV2 CPE rescue 45!
Cc1ccc(C23OCCN2CCn2nc4ccccc4c23)cc1 (stereo not given)	DENV2 CPE rescue 74
CCn1c(SCC(=O)N2CCCC2)nnc1-c1ccc(N)cc1	C2C12 statin 123.9 (no result: DENV2 CPE rescue, E-sel inducer, FGF22 binding, Xi reactivation)

Assay outcomes deposited in PubChem by Broad Institute.
